Measurements published in PMC3962784 (Journal of medicinal chemistry, 2013).

What was measured:
[1] = target: T1, full length Cal1 (full length porcine calpain) (Sus scrofa, UniProt P35750); experiment: Calpain inhibition kinetics, Suc-LLVY-AMC progress curves; assay type: biochemical; settings: for Calpain1 rel (ki/Ki calculated relative to E-64): E-64 = 1; for Relative selectivity for inhibition of Cal1 over papain (in words): assessed using ki/Ki; for Calpain1 ki/Ki / Calpain1 ki: full length Cal1; for Calpain1 ki/Ki: mean ± S.D. of triplicate; for Calpain1 ki: inhibition rate constant; for 10^2 × ki/Ki Cal1 / ki/Ki papain: selectivity ratio Cal1 over papain
T1 sequence (P35750 1-714): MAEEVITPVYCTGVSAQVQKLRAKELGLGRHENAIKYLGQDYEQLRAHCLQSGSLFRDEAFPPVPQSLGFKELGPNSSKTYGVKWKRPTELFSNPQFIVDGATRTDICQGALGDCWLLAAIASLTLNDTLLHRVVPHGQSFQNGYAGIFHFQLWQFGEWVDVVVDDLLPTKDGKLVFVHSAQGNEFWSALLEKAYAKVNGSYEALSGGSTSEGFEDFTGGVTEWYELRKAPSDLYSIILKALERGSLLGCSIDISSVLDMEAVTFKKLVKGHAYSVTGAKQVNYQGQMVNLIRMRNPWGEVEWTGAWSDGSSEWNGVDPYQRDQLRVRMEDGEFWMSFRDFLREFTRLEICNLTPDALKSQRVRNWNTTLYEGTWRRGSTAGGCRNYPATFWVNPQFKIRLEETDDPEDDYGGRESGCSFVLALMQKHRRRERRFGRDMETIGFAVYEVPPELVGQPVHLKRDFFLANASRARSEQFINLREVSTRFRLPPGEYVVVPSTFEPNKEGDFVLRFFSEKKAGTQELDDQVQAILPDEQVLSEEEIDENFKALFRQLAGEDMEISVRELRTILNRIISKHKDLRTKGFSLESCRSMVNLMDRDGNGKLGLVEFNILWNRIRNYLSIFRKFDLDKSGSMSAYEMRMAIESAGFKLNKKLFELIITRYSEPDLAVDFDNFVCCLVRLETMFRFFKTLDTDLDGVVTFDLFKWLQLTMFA
T1 sequence (P04574 1-266 partner): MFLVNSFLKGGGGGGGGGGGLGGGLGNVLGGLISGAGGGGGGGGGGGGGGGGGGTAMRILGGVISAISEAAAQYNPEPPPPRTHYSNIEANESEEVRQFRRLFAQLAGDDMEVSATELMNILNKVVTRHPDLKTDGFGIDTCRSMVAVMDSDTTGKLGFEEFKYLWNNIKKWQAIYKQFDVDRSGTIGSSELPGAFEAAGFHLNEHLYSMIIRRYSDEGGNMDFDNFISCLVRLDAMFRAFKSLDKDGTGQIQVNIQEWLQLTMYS

papain = target: T2, papain (Carica papaya, UniProt P00784); experiment: Papain inhibition kinetics, Suc-LLVY-AMC progress curves; assay type: biochemical; settings: for Papain rel (ki/Ki calculated relative to E-64): E-64 = 1; for Papain ki: inhibition rate constant; for Papain ki/Ki: mean ± S.D. of triplicate
T2 sequence (P00784 134-345): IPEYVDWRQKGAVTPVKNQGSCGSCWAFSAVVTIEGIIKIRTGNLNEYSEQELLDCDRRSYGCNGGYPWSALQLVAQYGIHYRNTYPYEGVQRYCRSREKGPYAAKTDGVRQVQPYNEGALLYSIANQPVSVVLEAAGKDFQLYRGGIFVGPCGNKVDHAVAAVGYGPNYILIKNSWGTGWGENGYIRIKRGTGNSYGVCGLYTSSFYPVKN
Summary of the method: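 Papain (236 pM) in 100 mM NaCl, 50 mM HEPES pH 7.6, 1 mM TCEP with 30 µM Suc-LLVY-AMC and inhibitor at 0.5–50 µM, 30 °C. Organic solvent (acetonitrile/DMSO 1:1) stayed below 2%. AMC release was followed over time at Ex/Em 346/444 nm. Constants came from varied enzyme and inhibitor concentrations, and selectivity from ki/Ki with E-64 as 1.0. Triplicates.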

[2] = target: recombinant rat Cal1cat (Cal1 catalytic domain) active site Cys (Rattus norvegicus, UniProt P97571); experiment: LC-MS/MS examination of inhibitor modified Cal1cat active site; assay type: binding; settings: co-incubation of Cal1cat (1 μM) with E-64 and 22a, both 5 μM
Summary of the method: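 Recombinant rat Cal1cat from E. coli (1 μM), activated with CaCl2 (10 mM), co-incubated 20 min with both inhibitors at 5 μM each. Quenched with EDTA, run on SDS-PAGE; band excised, alkylated in-gel with IAA (100 mM, 60 min), trypsin-digested. Ion-trap LC-MS/MS, reverse-phase column, ACN/water with 0.1% formic acid. Semiquantitative EIC of modified peptides against non-active-site IAA-capped peptide internal standard.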

recombinant rat Cal1cat (Cal1 catalytic domain) active site Cys, sequence (P97571 55-354 limits assumed): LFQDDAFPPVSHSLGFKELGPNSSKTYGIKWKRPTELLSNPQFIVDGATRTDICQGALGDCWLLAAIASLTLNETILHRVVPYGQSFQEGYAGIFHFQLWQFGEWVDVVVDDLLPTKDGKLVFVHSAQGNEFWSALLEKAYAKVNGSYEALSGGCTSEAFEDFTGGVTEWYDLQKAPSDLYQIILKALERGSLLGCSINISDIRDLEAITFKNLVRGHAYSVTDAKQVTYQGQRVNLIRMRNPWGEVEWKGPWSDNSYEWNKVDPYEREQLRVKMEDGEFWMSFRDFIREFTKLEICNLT

Row | Structure (SMILES) | Calpain1 rel (ki/Ki calculated relative to E-64) [1] | Relative selectivity for inhibition of Cal1 over papain (in words) [1] | Calpain1 ki/Ki [1] | Calpain1 ki [1] | 10^2 × ki/Ki Cal1 / ki/Ki papain [1] | Papain rel (ki/Ki calculated relative to E-64) (papain) | Papain ki (papain) | Papain ki/Ki (papain) | Competitive modification of Cal1cat active site [2]
1 | O=C(Nc1nc(-c2ccc(F)cc2)cs1)[C@H](Cc1cscn1)NC(=O)[C@H]1O[C@@H]1C(=O)O [compound 31, 3-((S)-1-(4-(4-fluorophenyl)thiazol-2-ylamino)-1-oxo-3-(thiazol-4-yl)propan-2-ylcarbamoyl)oxirane-2-carboxylic acid] | 0.98 | show Cal1 selectivity | 2.96±0.14 ×l0^−4 s^−1M^−1 | 0.08 s⁻¹ | 1.06 | 0.50 | 14.8 s⁻¹ | 279 ± 47 ×l0^−4s^−1M^−1 | –
2 | O=C(NCc1cn(-c2ccc(F)cc2)nn1)[C@H](Cc1cscn1)NC(=O)[C@H]1O[C@@H]1C(=O)O [compound 36, (2S,3S)-3-((S)-1-((1-(4-fluorophenyl)-1H-1,2,3-triazol-4-yl)methylamino)-1-oxo-3-(thiazol-4-yl)propan-2-ylcarbamoyl)oxirane-2-carboxylic acid] | 1.1 | show Cal1 selectivity | 3.31±0.32 ×l0^−4 s^−1M^−1 | 0.10 s⁻¹ | 5.0 | 0.12 | 12.7 s⁻¹ | 66.2 ±7.4 ×l0^−4s^−1M^−1 | –
3 | C#Cc1ccc(-c2csc(NC(=O)[C@H](Cc3cscn3)NC(=O)[C@H]3O[C@@H]3C(=O)O)n2)cc1 [compound 32, (2S,3S)-3-((S)-1-(4-(4-ethynylphenyl)thiazol-2-ylamino)-1-oxo-3-(thiazol-4-yl)propan-2-ylcarbamoyl)oxirane-2-carboxylic acid] | 1.3 | show Cal1 selectivity | 3.89±0.41 ×l0^−4 s^−1M^−1 | 0.14 s⁻¹ | 1.74 | 0.40 | 21.6 s⁻¹ | 223 ± 2.4 ×l0^−4s^−1M^−1 | –
4 | CC(C)C[C@H](NC(=O)[C@H]1O[C@@H]1C(=O)O)C(=O)NCCCCN=C(N)N [E-64, L-trans-epoxysuccinyl-leucylamido(4-guanidino)butane, reference compound] | – | – | 3.02±0.15 ×l0^−4 s^−1M^−1 | 0.12 s⁻¹ | 0.54 | – | 28.6 s⁻¹ | 563 ± 52 ×l0^−4s^−1M^−1 | –
5 | CC(C)C[C@H](NC(=O)[C@H]1O[C@@H]1C(=O)O)C(=O)Nc1nc(-c2ccc(F)cc2)cs1 [22a, (2S,3S)-3-((S)-1-(4-(4-fluorophenyl)thiazol-2-ylamino)-4-methyl-1-oxopentan-2-ylcarbamoyl)oxirane-2-carboxylic acid] | – | – | – | 0.16 s⁻¹ | – | – | 17.1 s⁻¹ | – | relatively greater modification by 22a
